KCNQ1 inh = blocks the human KCNQ1 potassium channel. CHO-K1 KCNQ1, FluxOR thallium flux fluorescence; stronger effect = higher value. B-score at 10 µM. P51787. 310,000 tested, 1.3% active. AID 2642;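 active = compounds whose thallium flux B-score, printed positive for inhibition, exceeds three library SD while starting fluorescence stays within three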;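 also: channel opened by potassium depolarization with thallium stimulus after 20 min compound exposure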
KCNK3 inh = human KCNK3 channel inhibition, primary screen; O14649; 340,000 tested, 0.84% active; AID 602410; B-score at 10 µM; CHO-KCNK3 thallium flux, FluxOR fluorescence; stronger effect = lower value;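 active = B-score under library mean minus 4 SD, starting fluorescence ratio at most library mean plus 5 SD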;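 also: more negative B-score means stronger inhibition of thallium flux through KCNK3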
Target sequence (O14649 whole entry, looked up): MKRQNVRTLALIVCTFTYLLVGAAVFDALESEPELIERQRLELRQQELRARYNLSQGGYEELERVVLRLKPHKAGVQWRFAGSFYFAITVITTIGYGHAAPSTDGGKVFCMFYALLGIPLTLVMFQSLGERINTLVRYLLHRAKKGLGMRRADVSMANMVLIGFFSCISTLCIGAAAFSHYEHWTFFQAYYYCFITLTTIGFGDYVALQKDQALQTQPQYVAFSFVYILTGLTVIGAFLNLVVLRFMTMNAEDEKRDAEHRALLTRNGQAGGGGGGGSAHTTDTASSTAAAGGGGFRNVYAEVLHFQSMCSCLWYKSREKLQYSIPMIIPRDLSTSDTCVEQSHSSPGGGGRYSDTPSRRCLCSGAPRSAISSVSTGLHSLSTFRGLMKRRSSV
hERG protect = compounds protecting human hERG from proarrhythmic drug block; Q12809; CHO-hERG, FluxOR thallium flux, dofetilide IC70 present; activation (rescue from dofetilide block), less the hit threshold, % at 10 µM; 310,000 tested, 0.51% active; AID 1511;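 active = activation above the mean of controls blocked by dofetilide plus 5 SD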;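 also: thallium influx through hERG after potassium depolarization seen as dye fluorescence rise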
KCNK9 inh = human KCNK9 channel inhibition; HEK293 KCNK9, FluxOR thallium flux fluorescence; stronger effect = lower value; B-score at 10 µM; 310,000 tested, 1.2% active;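 active = ratio B-score over 3 SD below the library mean, with starting fluorescence within 5 SD of its mean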;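 also: negative B-score means less thallium flux so channel inhibition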
KCNQ1 pot = potentiates or activates the human KCNQ1 potassium channel. B-score at 10 µM. CHO-K1 KCNQ1, thallium flux FluxOR fluorescence; stronger effect = higher value. P51787. 310,000 tested, 0.35% active;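 active = fluorescence ratio B-score, a plate-corrected score, at least three library SD, with initial intensity B-score within 5 SD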
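System: CHO-K1 cells stably expressing KCNQ1 / Medium: assay buffer for compound exposure, DMSO matched across wells / Reagent: thallium- and potassium-containing depolarizing buffer / Compound: one concentration, matched DMSO / Incubation: 20 min compound pretreatment at room temperature / Measured by: kinetic FluxOR fluorescence, 10 s baseline plus 110 s post-stimulus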
Each line names hits and unclear results; the compound was inactive in the other large screens. This is a sample that favours compounds with a hit; in the whole collection about 3.1% have one here.

Cc1ccc(OCC(=O)Nc2ccc([N+](=O)[O-])cc2)cc1	none
COc1ccc(C#Cc2ccc3c(c2)c(=O)c2ccccc2n3C)cc1	KCNK9 inh -7.4
Cc1cccc(N2CCN(C(=O)c3ccc4nccnc4c3)CC2C)c1 (stereo not drawn)	KCNK3 inh -9.52 (no result: KCNQ1 inh, hERG protect, KCNK9 inh, KCNQ1 pot)
COc1cc(/C=C2\SC(=O)N(c3cccc(Cl)c3)C2=O)cc([N+](=O)[O-])c1O	none (no result: KCNQ1 inh, hERG protect, KCNK9 inh, KCNQ1 pot)
O=C(COc1cccc(C(F)(F)F)c1)Nc1ccccc1N1CCCCC1	KCNK9 inh -7.8
Cc1ccc(C)c(N2CCN(C(=O)CCc3nc(-c4ccccc4C)no3)CC2)c1	KCNK3 inh -9.21 (no result: KCNQ1 inh, hERG protect, KCNK9 inh, KCNQ1 pot)
N#Cc1c(/N=C/c2cc3ccccc3s2)sc2c1CCC2	none
CCOc1ccc(Cc2c(Cl)nc(N)nc2Cl)cc1	none
Cc1sc2nc[nH]c(=S)c2c1-c1ccccc1	hERG protect 20, KCNQ1 pot 12
Cc1cc(C)cc(NC(=O)COC(=O)CN=C2NS(=O)(=O)c3ccccc32)c1	none
CCCCOc1ccc(/C=C(\C(=O)O)c2ccc(S(=O)(=O)N3CCCC3)s2)cc1	none (no result: KCNQ1 inh, hERG protect, KCNK9 inh, KCNQ1 pot)
CCOc1cc2c(cc1OCC)CN(C(=O)c1cccc(S(=O)(=O)N3CCCC3)c1)CC2	KCNK3 inh -9.85 (no result: KCNQ1 inh, hERG protect, KCNK9 inh, KCNQ1 pot)
Cc1nc(CN2CCN(Cc3nc(C(c4ccccc4)c4ccccc4)no3)CC2)cs1	none
O=C(O)CN1C(=O)C(=O)N(Cc2ccc(C(F)(F)F)cc2)C1=O	hERG protect 5.4
O=C(Oc1coc(CSc2nnc(NC(=O)c3cccs3)s2)cc1=O)c1ccccc1	none
CCCn1cnc2cc(NC(=O)c3cccs3)ccc21	none
CC(C)Cn1c(N)c(C(=O)COC(=O)/C=C/c2ccccc2)c(=O)n(C)c1=O	none
Cn1c(NNC(=O)C(c2ccccc2)c2ccccc2)cc(=O)n(C)c1=O	hERG protect 4.9
Cc1ccc(S(=O)(=O)c2n[nH]n3c2nc(=O)c2ccccc23)cc1	hERG protect 8.6
COc1ccccc1OCC(=O)N/N=C1/C=C(C)CC1	none
Cc1cc(Cn2nc(C(=O)NCc3cccc(C(F)(F)F)c3)cc2-c2ccccc2)on1	KCNK3 inh -9.7 (no result: KCNQ1 inh, hERG protect, KCNK9 inh, KCNQ1 pot)
O=C(Nc1nc2c(Br)cc(Br)cc2c(=O)s1)C1CCC1	hERG protect 5.9
CCc1ccc(-n2c(C)nc3cc(C(=O)NCc4cccnc4)ccc32)cc1	none
O=C(Oc1cccc(NC(=O)c2ccco2)c1)c1ccc(Br)c(S(=O)(=O)N2CCCCC2)c1	KCNK9 inh -7.79
CCn1c(SCC(=O)N2CCN(c3ccccc3)CC2)nc2c(c1=O)SC(C)C2 (stereo not drawn)	none
C/C(=N\NC(=S)NCCc1ccccc1)c1ccc(C#N)cc1	none
CCC(C)(C)C1CCc2nc3ccccc3c(C(=O)OC(C)C(=O)Nc3c(C)n(C)n(-c4ccccc4)c3=O)c2C1 (stereo not drawn)	none
Cc1ccc(NC(=S)NC(=O)c2cncc(Br)c2)cc1Cl	hERG protect 8.8
O=C(OCc1ccccc1)c1cn(-c2ccccc2)nc1-c1ccncc1	none
COc1ccc(C)cc1S(=O)(=O)N1CCCC(C(=O)N2CCN(c3ccccc3F)CC2)C1 (stereo not drawn)	none
Cc1ccc(C(=O)OCC(=O)Nc2sc3c(c2C#N)CCCC3)cc1NC(=O)c1ccco1	KCNQ1 pot 19
Cc1ccc(-c2cc3cccc[n+]3cc2-c2ccc(C)cc2)cc1	KCNQ1 inh 8
Cc1ccc(C(=O)NC(=S)NNC(=O)COc2ccc([N+](=O)[O-])cc2)cc1	KCNQ1 pot 8
Cc1onc(-c2ccccc2)c1-c1nnc(-c2ccccc2C(F)(F)F)o1	none
O=c1c(O)c(-c2cccs2)oc2ccccc12	hERG protect 33.5, KCNQ1 pot 55
O=C(Nc1ccc([N+](=O)[O-])cc1Cl)c1cc(Cl)ccc1O	none (no result: KCNQ1 inh, hERG protect, KCNK9 inh, KCNQ1 pot)
O=C(CN1C(=O)c2cccnc2Oc2ccc(Cl)cc21)Nc1ccccc1F	KCNK9 inh -6.8
O=C(NC12CC3CC(CC(C3)C1)C2)c1ccc(N2CCNCC2)c([N+](=O)[O-])c1	none
COc1ccc(C(=O)N=c2sc3c(C)ccc(OC)c3n2C)cc1	KCNK9 inh -7
Cc1ccc(C)c(OCCC(=O)OCC(=O)Nc2cc(S(=O)(=O)N3CCCCC3)ccc2C)c1	KCNK3 inh -10.2 (no result: KCNQ1 inh, hERG protect, KCNK9 inh, KCNQ1 pot)
COCC(Cc1ccccc1)NC(=O)Cn1cc(C)c(=O)[nH]c1=O (stereo not drawn)	none (no result: KCNQ1 inh, hERG protect, KCNK9 inh, KCNQ1 pot)
CCN1CCN(Cc2c(O)ccc3c2O/C(=C\C=C\c2ccccc2)C3=O)CC1	KCNQ1 inh 6
CCOC(=O)C1=C(C)n2c(s/c(=C/c3cccc([N+](=O)[O-])c3)c2=O)=NC1c1ccc(O)c(OC)c1 (stereo not drawn)	KCNQ1 inh 6
O=C(CCN(CCO)Cc1ccccc1)Nc1ccc(Br)cc1	none
CN1CC(=O)N(CC(=O)Nc2ccc(Cl)c(C(F)(F)F)c2)C1=O	hERG protect 4.6
O=C(Cn1cc(C(F)(F)F)ccc1=O)N/N=C/c1cccc(Cl)c1	none
CC1=C(C(=O)O)N2C(=O)C(NC(=O)c3ccc(F)cc3)C2SC1 (stereo not drawn)	none (no result: KCNQ1 inh, hERG protect, KCNK9 inh, KCNQ1 pot)
Cc1cc(N/N=C/c2cccc(F)c2)nc(NCc2ccccc2)n1	KCNQ1 inh 8
O=C(Nc1cc(-c2ccccc2)sc1C(=O)O)c1cccc(F)c1	KCNQ1 inh 6
NC(N)=NC(=O)c1nc(Cl)c(N2CCCCCC2)nc1N	KCNK3 inh -9.76 (no result: KCNQ1 inh, hERG protect, KCNK9 inh, KCNQ1 pot)
Cc1cc(C)cc(N(CCC(=O)Nc2nnc(C)s2)S(=O)(=O)c2ccc(Cl)cc2)c1	none
COc1ccc(-c2cc(C)no2)cc1S(=O)(=O)N(C)Cc1ccco1	none
N#CC1(NC(=O)CN2C(=O)NC(c3ccccc3)(c3ccccc3)C2=O)CCCC1	none (no result: KCNQ1 inh, hERG protect, KCNK9 inh, KCNQ1 pot)
COc1ccc(C(=O)NC(=S)Nc2ccc(CN3CCOCC3)cc2)cc1OC	none
COc1cc(/C=C2\C(=O)ON=C2c2ccccc2)cc(Br)c1O	KCNQ1 inh 7
CCCC1=C(C(=O)OCC)C(c2cccs2)C(C#N)=C(N)O1 (stereo not drawn)	none
COc1ccc(CCNC(=O)c2ccc(S(=O)(=O)N3CCCCC3)cc2)cc1	none (no result: KCNQ1 inh, hERG protect, KCNK9 inh, KCNQ1 pot)
O=C(COc1ccccc1)NNC(=S)NC(=O)c1ccccc1	none
O=C(Cc1cccs1)NCCS(=O)(=O)N1CCN(c2ccccc2F)CC1	none
Cc1cc(-c2ccccc2)nc(N/N=C/c2cccnc2)n1	none
Cc1ccc(OCCN(C)C(=O)C2CCC(=O)N(CC3CCCCC3)C2)cc1 (stereo not drawn)	none
COc1cc(C2=NC(CO)(CO)CO2)cc(OC)c1OC	none
O=C(Nc1ccccc1F)Nc1ccc([N+](=O)[O-])cc1Cl	KCNQ1 inh 8
O=C(O)c1cccc(N/N=C(\N=Nc2ccccc2)c2ccccc2)c1	KCNQ1 inh 6
Cc1sc2ncnc(N3CCN(CCOc4ccc(Cl)cc4)CC3)c2c1C	KCNQ1 inh 11, KCNK3 inh -11
